The record followed here is ChEMBL document CHEMBL5154915 (J Med Chem, 2022).

In data set [1] the target is Na+/K+ ATPase alpha 1 (Canis lupus familiaris, UniProt P50997). The data set is described as follows: Inhibition of Beagle dog kidney NA+/K+ ATPase alpha 1 by measuring 32P-ATP hydrolysis at 0.0001 M preincubated for 10 mins followed by addition of 32P-ATP measured after 15 mins. The following applies: dog kidney Na+/K+ ATPase alpha 1, probe 32P-ATP, time 25 min. The format is toxicity. In short, it runs like this: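 Na+/K+ ATPase-α1 was purified from dog kidney (specific activity 14 μmol/min/mg protein). Compounds were tested from 10–9 to 10–4 M. Activity is the ouabain (1 mM)-sensitive part of total 32P-ATP release at 37 °C. N = 2.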

The nature of data set [2]: Acute toxicity in po dosed Albino Swiss CD-1 mouse assessed as lethal dose after 24 hrs. The format is organism-based. The following applies: in vivo. In short, it runs like this:
(§1)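 Male Albino Swiss CD-1 mice received compound in saline. Intravenous doses were 100, 200, 250, 275 and 300 mg/kg (1–4 mice per group). Oral doses were 100, 200, 400, 600 and 800 mg/kg (4 per group). Vehicle-only controls were included.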

The species named for data set [3] is Cavia porcellus. The data set is described as follows: Activation of SERCA2a activity in guinea pig heart sarcoplasmic reticulum microsomal fraction assessed as increase in SERCA2a-Ca2+ affinity by measuring Kd of calcium at 10 to 100 nM preincubated for 5 mins followed by addition of 32-P-ATP measured after 15 mins. The format is subcellular. The conditions noted are these: filed as activator, dose 10-100 nM, time 20.0 min. Put shortly:
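Cardiac SR microsomes were prepared from healthy guinea pig hearts and contain SERCA2a plus PLN. Compounds were tested at 10 and 100 nM. ATPase was measured as 32P-ATP release at 37 °C, taking the cyclopiazonic acid (10 μM)-sensitive part, across Ca2+ 100–1500 nM. KdCa and Vmax were derived by curve fitting. N = 4–11; one-way RM ANOVA with Tukey or paired t-test.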

The species entered for data set [4] is Cavia porcellus. In words: Activation of SERCA2a activity in guinea pig heart sarcoplasmic reticulum microsomal fraction assessed as increase in SERCA2a-Ca2+ affinity by measuring Kd of calcium at 100 nM preincubated for 5 mins followed by addition of 32-P-ATP measured after 15 mins relative to control. The following applies: time 20.0 min. The format is subcellular. Put shortly: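 Cardiac SR microsomes were prepared from healthy guinea pig hearts and contain SERCA2a plus PLN. Compounds were tested at 10 and 100 nM. KdCa and Vmax were derived by curve fitting. N = 4–11; one-way RM ANOVA with Tukey or paired t-test.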

The nature of data set [5]: Acute toxicity in iv dosed Albino Swiss CD-1 mouse assessed as lethal dose after 24 hrs. The format is organism-based. The conditions noted are these: in vivo. In short, it runs like this: as §1
In data set [6] the test system is Rattus norvegicus. The data set is described as follows: Hemodynamic activity in STZ-induced diabetic cardiomyopathy Sprague-Dawley rat model assessed as effect on systolic TDI velocity at 0.2 mg/kg/min, iv for 15 to 30 mins measured after 10 mins of treatment by tissue doppler imaging method. The format is functional, organism-based. The following applies: time lower […], time upper 40.0 min. In short, it runs like this:
(§2)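 Male Sprague Dawley rats (150–175 g) were made diabetic with STZ 50 mg/kg i.v. in citrate buffer; fasting glycaemia >290 mg/dL at 1 week qualified. They were studied 8 weeks after STZ under urethane 1.25 g/kg i.p. Transthoracic echo with pulsed Doppler and TDI was taken before, at 15 and 30 min during i.v. infusion at 0.2 mg/kg/min, and 10 min after stopping. N = 13; one-way RM ANOVA.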

Data set [7] deals with Rattus norvegicus. In words: Hemodynamic activity in STZ-induced diabetic cardiomyopathy Sprague-Dawley rat model assessed as increased cardiac output at 0.2 mg/kg/min, iv for 15 to 30 mins measured after 10 mins of treatment by tissue doppler imaging method. The format is functional, organism-based. The conditions noted are these: time lower […], time upper 40.0 min. In short, it runs like this:
as §2

Data set [8] in a line: Inhibition of NA+/K+ ATPase activity in STZ-induced diabetic rat left ventricular myocytes assessed as inhibition of NA+/K+ ATPase current at 20 to 100 uM for 30 min. The format is toxicity, cell-based. The following applies: ventricular myocyte, 0.5 h, dose 20-100 µM.
Data set [9] has as its system Rattus norvegicus. The data set is described as follows: Hemodynamic activity in STZ-induced diabetic cardiomyopathy Sprague-Dawley rat model assessed as effect on heart rate at 0.2 mg/kg/min, iv for 15 to 30 mins measured after 10 mins of treatment by tissue doppler imaging method. The format is functional, organism-based. The conditions noted are these: time lower […], time upper 40.0 min. Put shortly:
as §2

For data set [10], the system named is Rattus norvegicus. The data set is described as follows: Hemodynamic activity in STZ-induced diabetic cardiomyopathy Sprague-Dawley rat model assessed as transmitral doppler flow index by measuring shortening in DT wave at 0.2 mg/kg/min, iv for 15 to 30 mins measured after 10 mins of treatment by tissue doppler imaging method. The format is functional, organism-based. The conditions noted are these: time lower […], time upper 40.0 min. In short, it runs like this: as §2

The species named for data set [11] is Cavia porcellus. The data set is described as follows: Activation of SERCA1 activity in guinea pig skeletal muscle microsome from hind leg assessed as increase in SERCA1-Ca2+ affinity by measuring reversal of PLN (1-12)-induced shift in dissociation of calcium. The format is microsomes. The following applies: filed as activator, dose 30-1000 nM, DDE = dose-dependent effect.

The nature of data set [12]: Acute toxicity in Albino Swiss CD-1 mouse assessed as gasping at 100 to 800 mg/kg, po or 100 to 300 mg/kg, iv after 24 hrs. The format is organism-based. The following applies: in vivo, dose 100-800 mg/kg. In short, it runs like this:
as §1

Data set [13] is described as follows: Acute toxicity in Albino Swiss CD-1 mouse assessed as convulsions at 100 to 800 mg/kg, po or 100 to 300 mg/kg, iv after 24 hrs. The format is organism-based. The conditions noted are these: in vivo, dose 100-800 mg/kg. Put shortly:
as §1

The test system of data set [14] is Rattus norvegicus. The data set is described as follows: Hemodynamic activity in STZ-induced diabetic cardiomyopathy Sprague-Dawley rat model assessed as effect on left ventricular end-systolic diameter at 0.2 mg/kg/min, iv for 15 to 30 mins measured after 10 mins of treatment by tissue doppler imaging method. The format is functional, organism-based. The conditions noted are these: time lower […], time upper 40.0 min. In short, it runs like this: as §2

Data set [15] relates to Rattus norvegicus. In words: Hemodynamic activity in STZ-induced diabetic cardiomyopathy Sprague-Dawley rat model assessed as effect on systolic index by measuring fractional shortening at 0.2 mg/kg/min, iv for 15 to 30 mins measured after 10 mins of treatment by tissue doppler imaging method. The format is functional, organism-based. The conditions noted are these: time lower […], time upper 40.0 min. Put shortly: as §2

Data set [16] concerns Rattus norvegicus. The data set is described as follows: Hemodynamic activity in STZ-induced diabetic cardiomyopathy Sprague-Dawley rat model assessed as transmitral doppler flow index by measuring increase in protodiastolic TDI relaxation velocity at 0.2 mg/kg/min, iv for 15 to 30 mins measured after 10 mins of treatment by tissue doppler imaging method. The format is functional, organism-based. The conditions noted are these: time lower […], time upper 40.0 min. In short, it runs like this: as §2

The subject of data set [17] is Rattus norvegicus. In words: Hemodynamic activity in STZ-induced diabetic cardiomyopathy Sprague-Dawley rat model assessed as transmitral doppler flow index by measuring increase in telediastolic TDI relaxation velocity at 0.2 mg/kg/min, iv for 15 to 30 mins measured after 10 mins of treatment by tissue doppler imaging method. The format is functional, organism-based. The conditions noted are these: time lower […], time upper 40.0 min. Put shortly: as §2

The species named for data set [18] is Cavia porcellus. In words: Activation of SERCA1 activity in guinea pig skeletal muscle microsome from hind leg assessed as increase in SERCA1-Ca2+ affinity by measuring Kd of calcium at 30 to 1000 nM preincubated for 5 mins followed by addition of 32-P-ATP measured after 15 mins in presence of PLN (1-12) relative to control. The format is microsomes. The conditions noted are these: dose 30-1000 nM, time 20.0 min.

For data set [19], the system named is Rattus norvegicus. In words: Hemodynamic activity in STZ-induced diabetic cardiomyopathy Sprague-Dawley rat model assessed as transmitral doppler flow index by measuring increasing in E and A waves at 0.2 mg/kg/min, iv for 15 to 30 mins measured after 10 mins of treatment by tissue doppler imaging method. The format is functional, organism-based. The following applies: time lower […], time upper 40.0 min. Put shortly: as §2

A short description of data set [20]: Acute toxicity in Albino Swiss CD-1 mouse assessed as prostration at 100 to 800 mg/kg, po or 100 to 300 mg/kg, iv after 24 hrs. The format is organism-based. The following applies: in vivo, dose 100-800 mg/kg. Put shortly:
as §1

Each structure is given as a SMILES string. Calls of active or inactive are those of the source. The rule behind the calls is not given here.

Regarding `C[C@]12CC[C@H](CC(=O)O)C[C@@H]1[C@H](O)C[C@@H]1[C@@H]2CC[C@]2(C)C(=O)CC[C@@H]12`, the inhibition (usually the drop in the measured response relative to a control, in per cent) at […], 100 µM in data set [1] is -55%.
With `C[C@]12CCC(=NOCCN)C[C@@H]1C(=O)C[C@@H]1[C@@H]2CC[C@]2(C)C(=O)CC[C@@H]12` (mixture of isomers), the median lethal dose (LD50) – broadly, the dose at which mortality reaches 50% – at 24 h in data set [2] came out at 200 mg/kg.
As for `CCOC(=O)CCCCC[C@H]1CC[C@@]2(C)[C@H](C1)[C@@H](O)C[C@@H]1[C@@H]2CC[C@]2(C)C(=O)CC[C@@H]12`, the result in data set [3] was Active. Further, the Activity in [4] is -26%.
The matching figures for `C[C@]12CC[C@H](CCCCCC(=O)O)C[C@@H]1[C@@H](O)C[C@@H]1[C@@H]2CC[C@]2(C)C(=O)CC[C@@H]12`: “Active” and -26%.
As for `C[C@]12CC/C(=N\OCC(=O)O)C[C@@H]1[C@H](O)C[C@@H]1[C@@H]2CC[C@]2(C)C(=O)CC[C@@H]12`, the 50% lethal dose (LD50) at 24 h in data set [5] is greater than 250 mg/kg.
Take `C[C@]12CC[C@H](CCCC(=O)O)C[C@@H]1[C@H](O)C[C@@H]1[C@@H]2CC[C@]2(C)C(=O)CC[C@@H]12`: in [3], the result was Active.
Take `CCOC(=O)CCC[C@H]1CC[C@@]2(C)[C@H](C1)[C@@H](O)C[C@@H]1[C@@H]2CC[C@]2(C)C(=O)CC[C@@H]12`: in data set [3], the outcome was Active. Besides, the Activity in [4] was -26%.
In the case of `C[C@]12CC[C@H](CCCC(=O)O)C[C@@H]1[C@@H](O)C[C@@H]1[C@@H]2CC[C@]2(C)C(=O)CC[C@@H]12`, the result in [3], in data set [6], in data set [7], in [9], in [10] and in data set [14] was Active. Further, the outcome in data set [15], in [16], in data set [17] and in data set [19] was Active. Also, the “inhibition (INH)” value in data set [8] was “Active”. Also, the Activity entry was “Dde” in data set [11]; “Non-Toxic” in data set [12]; “Non-Toxic” in [13]; 23% in data set [18]; “Non-Toxic” in [20].
Turning to `C[C@]12CC/C(=C\CCC(=O)O)C[C@@H]1[C@H](O)C[C@@H]1[C@@H]2CC[C@]2(C)C(=O)CC[C@@H]12`, the inhibition at […], 100 µM in [1] is -62%.
For the molecule `C[C@]12CC[C@H](CC(=O)O)C[C@@H]1[C@@H](O)C[C@@H]1[C@@H]2CC[C@]2(C)C(=O)CC[C@@H]12`, the outcome in data set [3] was Active. Further, the Activity entry in data set [11] is “Dde”; in data set [18], 23%; in [4] it was -26%.
For the molecule `C[C@]12CC/C(=C\CCC(=O)O)C[C@@H]1[C@@H](O)C[C@@H]1[C@@H]2CC[C@]2(C)C(=O)CC[C@@H]12`, the outcome in data set [3] was Active. Moreover, in [4], the Activity is -26%.
In the case of `CCOC(=O)C[C@H]1CC[C@@]2(C)[C@H](C1)[C@@H](O)C[C@@H]1[C@@H]2CC[C@]2(C)C(=O)CC[C@@H]12`, the outcome in [3] was Active.
